Assay results as given in article PMC8153786 (ACS Omega, 2021).
Where two headings read alike, the source gives them in different places.

Legend:
bovine serum albumin = conditions: BSA–flavonol interactions ref 69; cited from earlier work
mCCL2-M = mCCL2-M (Mus musculus, UniProt P10148, P31A); assay: Flavonol fluorescence quenching titration of mCCL2 monomer; format: binding, murine; conditions: for quenching constant (Kq): Stern–Volmer, 50 μM protein
In short: (§1)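 Each CCL2 variant (WT dimer or monomer, E. coli BL21(DE3)-expressed) was held at 50 μM and titrated with 10–100 μM flavonol from a 20 mM DMSO stock, at 25 °C. Trp W59 was excited at 295 nm and emission read at 300–450 nm, slits 5 nm. Buffer-only additions served as controls; runs in triplicate. Ksv and Kq came from Stern–Volmer analysis; Ka and n from a double-logarithmic plot, nonlinear regression and Scatchard analysis.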

mCCL2-WT [1] = biological target: T1, mCCL2-WT (Mus musculus, UniProt P10148); assay: 1H–15N HSQC NMR titration, chemical shift perturbation; format: binding, murine; conditions: mCCL2-WT 100 μM, protein/flavonol 1:5, comparison among the three flavonols
In short: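 15N-labelled WT murine protein, expressed in E. coli BL21(DE3), at 100 μM in 50 mM Na2HPO4/50 mM NaCl, pH 6.0. 1H–15N HSQC spectra recorded at 500 MHz and 25 °C. Flavonol from a 20 mM DMSO stock was added stepwise up to protein/ligand 1:5. Per-residue CSP was calculated from combined ΔδH and ΔδN.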

hCCL2-M = hCCL2-M (Homo sapiens, UniProt P13500, P31A); assay: Flavonol fluorescence quenching titration of hCCL2 monomer; format: binding; conditions: for quenching constant (Kq) / number of binding sites: hCCL2-M (monomer); for quenching constant (Kq): Stern–Volmer, 25 °C, 50 μM protein; for number of binding sites: double-logarithmic plot
In short: as §1

hCCL2-WT = hCCL2-WT (Homo sapiens, UniProt P13500); assay: Flavonol fluorescence quenching titration of hCCL2-WT; format: binding; conditions: for quenching constant (Kq) / number of binding sites: hCCL2-WT; for quenching constant (Kq): Stern–Volmer, 25 °C, 50 μM protein; for number of binding sites: double-logarithmic plot
In short: as §1

mCCL2-WT [2] = biological target: T1, mCCL2-WT; assay: Flavonol fluorescence quenching titration of mCCL2-WT; format: binding, murine; conditions: for quenching constant (Kq) / number of binding sites: mCCL2-WT; for quenching constant (Kq): Stern–Volmer, 25 °C, 50 μM protein; for number of binding sites: double-logarithmic plot
In short: as §1

canine distemper virus = conditions: comparison with morin ref 67; cited from earlier work
[3] = mCCL2-M (monomer), double-logarithmic plot

T1 sequence (P10148 24-148): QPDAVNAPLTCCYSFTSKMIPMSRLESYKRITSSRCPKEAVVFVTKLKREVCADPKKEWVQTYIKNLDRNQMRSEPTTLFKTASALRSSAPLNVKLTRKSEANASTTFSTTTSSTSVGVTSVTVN
Chain of hCCL2-M (P13500 24-99 P31A): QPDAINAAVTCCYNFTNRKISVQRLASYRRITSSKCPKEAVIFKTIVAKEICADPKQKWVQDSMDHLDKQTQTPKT
Chain of hCCL2-WT (P13500 24-99): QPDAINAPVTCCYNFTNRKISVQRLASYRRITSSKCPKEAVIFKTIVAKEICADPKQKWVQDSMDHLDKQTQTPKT
Chain of mCCL2-M (P10148 24-148 P31A): as the sequence (P10148 24-148) above, with P8A counted along it

Compound | binding constants (Ka) (bovine serum albumin) [L/mol] | Kd (mCCL2-M; dissociation constant (Kd), mCCL2-M (monomer), double-logarithmic plot, 25 °C) [µM] | quenching constant (Kq) (mCCL2-M; mCCL2-M (monomer), 25 °C) | number of binding sites (mCCL2-M; [3]) | perturbation of resonances in CSP maps (mCCL2-WT [1]) | Kd (hCCL2-M) [µM] | quenching constant (Kq) (hCCL2-M) | number of binding sites (hCCL2-M) | Kd (hCCL2-WT) [µM] | quenching constant (Kq) (hCCL2-WT) | number of binding sites (hCCL2-WT) | Kd (mCCL2-WT [2]) [µM] | quenching constant (Kq) (mCCL2-WT [2]) | number of binding sites (mCCL2-WT [2]) | Kd (mCCL2-M) [µM] | inhibitory activity (canine distemper virus)
O=c1c(O)c(-c2ccccc2)oc2cc(O)cc(O)c12 [galangin, reference compound] | 643000 |  |  |  |  |  |  |  |  |  |  |  |  |  |  | 
O=c1c(O)c(-c2cc(O)c(O)c(O)c2)oc2cc(O)cc(O)c12 [myricetin, 3,5,7-trihydroxy-2-(3,4,5-trihydroxyphenyl)chromen-4-one] | 4.9e+08 | 0.4 ± 0.03 | 6.3 × 10^12 m^–1 s^–1 | 1.2 ± 0.1 | largest perturbation of resonances | 0.43 ± 0.02 | 6.2 × 10^12 m^–1 s^–1 | 1.2 ± 0.2 | 0.38 ± 0.04 | 5.8 × 10^12 m^–1 s^–1 | 1.3 ± 0.2 | 0.42 ± 0.03 | 6.1 × 10^12 m^–1 s^–1 | 1.1 ± 0.2 |  | 
O=c1c(O)c(-c2ccc(O)c(O)c2)oc2cc(O)cc(O)c12 [quercetin, 2-(3,4-dihydroxyphenyl)-3,5,7-trihydroxychromen-4-one] | 3.65e+07 |  | 5.7 × 10^12 m^–1 s^–1 | 1.1 ± 0.2 |  | 3.6 ± 0.5 | 5.4 × 10^12 m^–1 s^–1 | 1.2 ± 0.1 | 3.5 ± 0.7 | 4.2 × 10^12 m^–1 s^–1 | 1.1 ± 0.1 | 3.9 ± 0.5 | 4.3 × 10^12 m^–1 s^–1 | 1.2 ± 0.2 | 3.7 ± 0.4 | higher inhibitory activity than morin
O=c1c(O)c(-c2ccc(O)cc2)oc2cc(O)cc(O)c12 [kaempferol, 3,5,7-trihydroxy-2-(4-hydroxyphenyl)chromen-4-one] | 2.57e+06 |  | 5.1 × 10^12 m^–1 s^–1 |  | the least | 25 ± 4 | 5.3 × 10^12 m^–1 s^–1 | 1.1 ± 0.1 | 26 ± 5 | 5.2 × 10^12 m^–1 s^–1 | 1.1 ± 0.1 | 24 ± 6 | 5.0 × 10^12 m^–1 s^–1 | 1.1 ± 0.2 | 26 ± 5 | 
